Experimental data reported in PMC4062594 (Nature chemical biology, 2014).
Substitutions are numbered along the chain they refer to.

Tests used:
PTP1B1-405 = molecular target: T1, PTP1B1-405 (Homo sapiens, UniProt P18031); experiment: PTP assay with DiFMUP substrate; format: biochemical
T1 sequence (P18031 1-405): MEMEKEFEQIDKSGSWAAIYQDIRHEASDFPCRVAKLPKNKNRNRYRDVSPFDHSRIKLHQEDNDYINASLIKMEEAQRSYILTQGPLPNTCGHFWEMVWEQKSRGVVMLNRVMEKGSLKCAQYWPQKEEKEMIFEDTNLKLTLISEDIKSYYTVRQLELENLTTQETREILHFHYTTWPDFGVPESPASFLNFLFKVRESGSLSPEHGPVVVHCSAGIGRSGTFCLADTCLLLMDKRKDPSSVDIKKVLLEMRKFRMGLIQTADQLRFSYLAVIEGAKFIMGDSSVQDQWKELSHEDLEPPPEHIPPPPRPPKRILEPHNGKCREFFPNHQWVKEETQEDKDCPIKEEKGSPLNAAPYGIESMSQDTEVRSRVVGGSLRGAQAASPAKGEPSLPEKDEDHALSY

PTP1B1-405 V370P = molecular target: T2, PTP1B1-405 V370P (Homo sapiens, UniProt P18031, V370P); experiment: PTP assay, helix α9′ point mutant; format: biochemical; conditions: S372P, R373P versus wild type
T2 sequence (P18031 1-405 V370P): T1 sequence (P18031 1-405) with V370P

MCF10A-NeuNT cells = experiment: Cell migration with PTP1B knock-down and re-expression; format: cell-based
Summary of the method: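 MCF10A-NeuNT cells carried doxycycline-inducible control or PTP1B shRNA miRs; doxycycline (500 ng/mL) was added 12 h after seeding and refreshed every 12 h. Cells were transfected 24 h with wild type or L192A/S372P PTP1B, then left untreated or given test compound (1 or 2 μM). Cells were run in Matrigel invasion chambers (8.0 μm pores) for 24–48 h, and migrated cells were Giemsa-stained and counted. Three experiments, in duplicate.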

Structure (SMILES): CC(C)[C@@H](CC[C@@H](C)[C@H]1CC[C@H]2[C@@H]3[C@H](O)C[C@H]4C[C@@H](NCCCNCCCCNCCCN)CC[C@]4(C)[C@H]3CC[C@]12C)OS(=O)(=O)O [MSI-1436, Trodusquemine]
- mode of inhibition (PTP1B1-405): reversible non-competitive inhibitor
- increase of Ki by helix-destabilizing Pro mutations (PTP1B1-405 V370P): 10–20 fold
- migration (MCF10A-NeuNT cells; PTP1B knock-down, reconstituted with PTP1B-L192A/S372P, MSI-1436 1 or 2 μM): no longer sensitive
- migration (MCF10A-NeuNT cells; PTP1B knock-down, reconstituted with wild type PTP1B, MSI-1436 1 or 2 μM): remained sensitive to inhibition
- migration (MCF10A-NeuNT cells; absence of doxycycline (endogenous PTP1B)): attenuated
